Measurements taken from ChEMBL document CHEMBL1158511, “Tricyclic dihydroquinazolinones as novel 5-HT2C selective and orally efficacious anti-obesity agents” (Bioorg Med Chem Lett, 2010).

Tests used:
[1] = molecular target: T1, 5-hydroxytryptamine receptor 2A (Homo sapiens, UniProt P28223); experiment: Agonist activity at human recombinant 5HT2A receptor expressed in HEK293E cells by FLIPR assay; assay type: functional, cell-based
Summary of the method: (§1)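 Calcium mobilization measured by FLIPR in HEK293E cells expressing human 5-HT2A, 5-HT2B or 5-HT2C receptor. Values are means of ≥2 independent 12-point dose-response curves (n ≥4 where SD is given). mCPP is the positive control.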

[2] = AUC (0 to infinity) in Sprague-Dawley rat at 1 mg/kg, iv; assay type: ADME, organism-based; design: time infinity, dose 1 mg/kg, route intravenous; settings: plasma
Summary of the method: (§2)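 Male Sprague–Dawley rats were dosed at 1 mpk iv and po. Values are means of 3 animals per route.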

[3] = Tmax in Sprague-Dawley rat at 1 mg/kg, po; assay type: ADME, organism-based; design: dose 1 mg/kg, route oral; settings: in vivo
Summary of the method: (§3)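 Male Sprague–Dawley rats were dosed po only at 1 or 10 mpk. Values are means of 2 animals. AUC was collected over 4 h. Plasma and total brain levels were taken at 4 h post dose.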

hERG = hERG (Homo sapiens, UniProt Q12809); experiment: Inhibition of human ERG at 10 uM by patch clamp method
[4] = Tmax in Sprague-Dawley rat at 10 mg/kg, po; assay type: ADME, organism-based; design: dose 10 mg/kg, route oral; settings: in vivo; summary of the method: as §3
[5] = molecular target: T2, 5-hydroxytryptamine receptor 2B (Homo sapiens, UniProt P41595); experiment: Displacement of [3H]LSD from human recombinant 5HT2B receptor expressed in HEK293E cells
[6] = molecular target: T2, 5-hydroxytryptamine receptor 2B; experiment: Agonist activity at human recombinant 5HT2B receptor expressed in HEK293E cells by FLIPR assay; assay type: functional, cell-based; summary of the method: as §1
[7] = molecular target: T1, 5-hydroxytryptamine receptor 2A; experiment: Displacement of [125I]DOI from human recombinant 5HT2A receptor expressed in HEK293E cells; assay type: cell-based
Summary of the method: (§4)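 Radioligand binding with [125I]DOI at the human 5-HT2C or 5-HT2A receptor. Ki is the mean of ≥2 independent 12-point dose-response curves (n ≥4 where SD is given).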

Rattus norvegicus [8] = organism: Rattus norvegicus; experiment: Toxicity in Sprague-Dawley rat; assay type: organism-based; settings: in vivo
[9] = molecular target: T3, 5-hydroxytryptamine receptor 2C (Homo sapiens, UniProt P28335); experiment: Agonist activity at human recombinant 5HT2C receptor expressed in HEK293E cells by FLIPR assay; assay type: functional, cell-based; summary of the method: as §1
T3 sequence (P28335 whole entry): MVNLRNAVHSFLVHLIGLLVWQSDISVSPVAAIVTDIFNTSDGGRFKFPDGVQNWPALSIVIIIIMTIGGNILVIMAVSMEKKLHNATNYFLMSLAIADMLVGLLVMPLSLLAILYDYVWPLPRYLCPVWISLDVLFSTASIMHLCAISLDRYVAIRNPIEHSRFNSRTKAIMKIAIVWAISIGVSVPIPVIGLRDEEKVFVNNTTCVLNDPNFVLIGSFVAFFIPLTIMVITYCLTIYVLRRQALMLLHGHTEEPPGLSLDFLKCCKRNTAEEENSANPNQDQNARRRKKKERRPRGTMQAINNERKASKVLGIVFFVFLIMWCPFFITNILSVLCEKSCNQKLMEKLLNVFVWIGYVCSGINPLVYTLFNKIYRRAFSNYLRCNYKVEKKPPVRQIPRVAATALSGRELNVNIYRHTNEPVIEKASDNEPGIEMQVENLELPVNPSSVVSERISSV

Cytochrome P450 2C19 = Cytochrome P450 2C19 (Homo sapiens, UniProt P33261); experiment: Inhibition of CYP2C19; assay type: ADME
[10] = Half life in Sprague-Dawley rat at 1 mg/kg, po; assay type: ADME, organism-based; design: dose 1 mg/kg, route oral; settings: in vivo; summary of the method: as §2
Cytochrome P450 1A2 = molecular target: T4, Cytochrome P450 1A2 (Homo sapiens, UniProt P05177); experiment: Inhibition of CYP1A2; assay type: ADME
T4 sequence (P05177 whole entry): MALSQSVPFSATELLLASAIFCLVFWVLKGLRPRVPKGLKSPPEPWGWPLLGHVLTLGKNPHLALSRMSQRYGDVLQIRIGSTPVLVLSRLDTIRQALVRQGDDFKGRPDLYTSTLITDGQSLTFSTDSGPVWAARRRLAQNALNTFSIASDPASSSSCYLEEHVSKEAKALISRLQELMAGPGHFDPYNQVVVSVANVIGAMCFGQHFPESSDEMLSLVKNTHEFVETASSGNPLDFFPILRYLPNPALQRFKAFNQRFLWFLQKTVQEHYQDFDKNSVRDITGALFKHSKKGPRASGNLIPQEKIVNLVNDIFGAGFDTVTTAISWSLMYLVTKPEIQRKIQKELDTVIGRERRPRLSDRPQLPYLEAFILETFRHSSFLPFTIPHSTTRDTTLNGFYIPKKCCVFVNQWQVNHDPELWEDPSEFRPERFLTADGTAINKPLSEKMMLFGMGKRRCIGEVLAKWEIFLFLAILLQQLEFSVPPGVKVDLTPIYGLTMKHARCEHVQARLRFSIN

[11] = Cmax in Sprague-Dawley rat at 1 mg/kg, po; assay type: ADME, organism-based; design: dose 1 mg/kg, route oral; settings: in vivo; summary of the method: as §3
[12] = Half life in Sprague-Dawley rat at 1 mg/kg, iv; assay type: ADME, organism-based; design: dose 1 mg/kg, route intravenous; settings: in vivo; summary of the method: as §2
Rattus norvegicus [13] = experiment: Antiobesity activity in Sprague-Dawley rat assessed as reduction of caloric intake at 30 mg/kg, po after 4 days; assay type: functional; design: scale not given: the % may be the effect or the level left
Summary of the method: (§5)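 Male Sprague–Dawley rats, about 240 g (n = 8), were dosed orally once daily for 4 days with compound or vehicle (14% propylene glycol, 1% tween, 85% water, v/v/v). Body weight, food and water intake were measured daily and compared with vehicle.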

[14] = Volume of distribution at steady state in Sprague-Dawley rat at 1 mg/kg, iv; assay type: ADME, organism-based; design: dose 1 mg/kg, route intravenous; settings: in vivo, read-out: Vdss; summary of the method: as §2
[15] = Oral bioavailability in Sprague-Dawley rat at 1 mg/kg; assay type: ADME, organism-based; settings: in vivo; summary of the method: as §2
CYP2C19 = CYP2C19 (Homo sapiens, UniProt P33261); experiment: Inhibition of CYP2C19 at 10 uM; assay type: ADME
Cytochrome P450 2D6 = Cytochrome P450 2D6 (Homo sapiens, UniProt P10635); experiment: Inhibition of CYP2D6; assay type: ADME
Brain [16] = experiment: Drug level in Sprague-Dawley rat brain at 10 mg/kg, po after 4 hrs; assay type: ADME, organism-based; design: dose 10 mg/kg, route oral; settings: in vivo; summary of the method: as §3
CYP1A2 = molecular target: T5, CYP1A2 (Homo sapiens, UniProt P05177); experiment: Inhibition of CYP1A2 at 10 uM; assay type: ADME
T5 sequence (P05177 whole entry): T4 sequence (P05177 whole entry)

Brain [17] = experiment: Drug level in Sprague-Dawley rat brain at 1 mg/kg, po after 4 hrs; assay type: ADME, organism-based; design: dose 1 mg/kg, route oral; settings: in vivo; summary of the method: as §3
[18] = Cmax in Sprague-Dawley rat at 10 mg/kg, po; assay type: ADME, organism-based; design: dose 10 mg/kg, route oral; settings: in vivo; summary of the method: as §3
Cytochrome P450 3A4 = Cytochrome P450 3A4 (Homo sapiens, UniProt P08684); experiment: Inhibition of CYP3A4; assay type: ADME
CYP2C9 = CYP2C9 (Homo sapiens, UniProt P11712); experiment: Inhibition of CYP2C9 at 10 uM; assay type: ADME
Rattus norvegicus [19] = experiment: Antiobesity activity in Sprague-Dawley rat assessed as reduction of body weight at 30 mg/kg, po after 4 days; assay type: functional; design: scale not given: the % may be the effect or the level left; summary of the method: as §5
CYP3A4 = CYP3A4 (Homo sapiens, UniProt P08684); experiment: Inhibition of CYP3A4 at 10 uM; assay type: ADME
[20] = AUC in Sprague-Dawley rat at 10 mg/kg, po after 4 hrs; assay type: ADME, organism-based; design: time < 4 hr, dose 10 mg/kg, route oral; settings: plasma; summary of the method: as §3
[21] = Plasma concentration in Sprague-Dawley rat at 10 mg/kg, po after 4 hrs; assay type: ADME, organism-based; design: dose 10 mg/kg, route oral; summary of the method: as §3
CYP2D6 = CYP2D6 (Homo sapiens, UniProt P10635); experiment: Inhibition of CYP2D6 at 10 uM; assay type: ADME
[22] = AUC in Sprague-Dawley rat at 1 mg/kg, po after 4 hrs; assay type: ADME, organism-based; design: time < 4 hr, dose 1 mg/kg, route oral; settings: plasma; summary of the method: as §3
[23] = molecular target: T3, 5-hydroxytryptamine receptor 2C; experiment: Displacement of [125I]DOI from human recombinant 5HT2C receptor expressed in HEK293E cells; assay type: cell-based; summary of the method: as §4
[24] = AUC (0 to infinity) in Sprague-Dawley rat at 1 mg/kg, po; assay type: ADME, organism-based; design: time infinity, dose 1 mg/kg, route oral; settings: plasma; summary of the method: as §2
[25] = Clearance in Sprague-Dawley rat at 1 mg/kg, iv; assay type: ADME, organism-based; design: dose 1 mg/kg, route intravenous; settings: in vivo; summary of the method: as §2
[26] = Plasma concentration in Sprague-Dawley rat at 1 mg/kg, po after 4 hrs; assay type: ADME, organism-based; design: dose 1 mg/kg, route oral; summary of the method: as §3
Cytochrome P450 2C9 = Cytochrome P450 2C9 (Homo sapiens, UniProt P11712); experiment: Inhibition of CYP2C9; assay type: ADME
Rattus norvegicus [27] = experiment: Antiobesity activity in Sprague-Dawley rat assessed as reduction of food intake at 10 mg/kg, po after 20 hrs; assay type: functional; design: scale not given: the % may be the effect or the level left

T2 sequence (P41595 whole entry): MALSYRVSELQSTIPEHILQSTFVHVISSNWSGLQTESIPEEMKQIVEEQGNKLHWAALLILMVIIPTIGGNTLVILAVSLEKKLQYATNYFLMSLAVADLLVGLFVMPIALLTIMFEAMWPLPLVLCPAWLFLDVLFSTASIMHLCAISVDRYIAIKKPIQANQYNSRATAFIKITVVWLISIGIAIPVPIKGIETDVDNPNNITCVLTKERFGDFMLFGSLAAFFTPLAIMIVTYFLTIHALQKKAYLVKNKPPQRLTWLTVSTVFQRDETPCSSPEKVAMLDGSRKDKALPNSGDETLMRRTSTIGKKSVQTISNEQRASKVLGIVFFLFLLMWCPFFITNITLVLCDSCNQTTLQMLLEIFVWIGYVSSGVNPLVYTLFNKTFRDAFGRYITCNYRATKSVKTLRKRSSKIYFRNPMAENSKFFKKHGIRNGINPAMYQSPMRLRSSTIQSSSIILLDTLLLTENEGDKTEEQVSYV
T1 sequence (P28223 whole entry): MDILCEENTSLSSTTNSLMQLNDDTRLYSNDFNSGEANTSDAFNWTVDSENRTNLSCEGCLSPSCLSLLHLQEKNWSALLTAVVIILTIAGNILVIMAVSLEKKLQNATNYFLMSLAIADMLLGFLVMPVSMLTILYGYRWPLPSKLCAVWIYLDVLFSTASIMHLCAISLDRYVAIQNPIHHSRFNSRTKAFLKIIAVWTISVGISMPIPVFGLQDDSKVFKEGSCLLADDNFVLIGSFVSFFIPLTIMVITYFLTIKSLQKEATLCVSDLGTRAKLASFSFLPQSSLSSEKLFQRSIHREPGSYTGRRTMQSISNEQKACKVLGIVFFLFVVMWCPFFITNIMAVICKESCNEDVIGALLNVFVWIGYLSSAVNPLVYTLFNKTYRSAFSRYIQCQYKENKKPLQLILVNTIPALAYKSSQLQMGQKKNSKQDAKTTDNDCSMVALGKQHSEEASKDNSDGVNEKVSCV
Chain of hERG (Q12809 whole entry): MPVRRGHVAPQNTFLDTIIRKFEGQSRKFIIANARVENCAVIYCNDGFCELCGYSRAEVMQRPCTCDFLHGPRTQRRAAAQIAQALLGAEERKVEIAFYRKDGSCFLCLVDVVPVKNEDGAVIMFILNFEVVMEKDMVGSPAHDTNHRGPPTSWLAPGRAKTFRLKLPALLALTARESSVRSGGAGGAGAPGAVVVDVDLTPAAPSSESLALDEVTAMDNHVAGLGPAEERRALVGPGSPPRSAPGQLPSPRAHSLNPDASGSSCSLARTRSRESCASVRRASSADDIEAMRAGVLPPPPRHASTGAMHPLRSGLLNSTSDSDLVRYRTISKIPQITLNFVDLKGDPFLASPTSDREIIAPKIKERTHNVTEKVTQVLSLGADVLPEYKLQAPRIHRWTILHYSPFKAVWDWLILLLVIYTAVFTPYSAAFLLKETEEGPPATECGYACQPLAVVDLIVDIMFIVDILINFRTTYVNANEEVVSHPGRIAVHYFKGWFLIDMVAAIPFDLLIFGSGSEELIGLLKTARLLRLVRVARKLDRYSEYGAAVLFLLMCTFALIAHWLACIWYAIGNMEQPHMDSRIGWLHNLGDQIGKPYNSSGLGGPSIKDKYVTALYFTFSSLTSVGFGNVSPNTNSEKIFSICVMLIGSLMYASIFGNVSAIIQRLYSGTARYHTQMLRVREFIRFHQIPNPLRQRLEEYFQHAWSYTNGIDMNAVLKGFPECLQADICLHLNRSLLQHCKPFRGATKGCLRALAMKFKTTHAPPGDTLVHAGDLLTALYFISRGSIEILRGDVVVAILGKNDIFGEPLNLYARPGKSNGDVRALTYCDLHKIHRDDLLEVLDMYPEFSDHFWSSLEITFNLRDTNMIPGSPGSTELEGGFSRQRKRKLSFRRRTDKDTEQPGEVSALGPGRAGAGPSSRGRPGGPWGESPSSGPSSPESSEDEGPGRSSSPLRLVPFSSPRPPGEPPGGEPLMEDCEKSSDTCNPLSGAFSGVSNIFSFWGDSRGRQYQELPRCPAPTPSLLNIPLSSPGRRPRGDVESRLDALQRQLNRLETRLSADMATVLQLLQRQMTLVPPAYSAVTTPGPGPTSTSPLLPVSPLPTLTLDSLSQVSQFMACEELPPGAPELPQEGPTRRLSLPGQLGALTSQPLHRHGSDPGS
Chain of CYP2C9 (P11712 whole entry): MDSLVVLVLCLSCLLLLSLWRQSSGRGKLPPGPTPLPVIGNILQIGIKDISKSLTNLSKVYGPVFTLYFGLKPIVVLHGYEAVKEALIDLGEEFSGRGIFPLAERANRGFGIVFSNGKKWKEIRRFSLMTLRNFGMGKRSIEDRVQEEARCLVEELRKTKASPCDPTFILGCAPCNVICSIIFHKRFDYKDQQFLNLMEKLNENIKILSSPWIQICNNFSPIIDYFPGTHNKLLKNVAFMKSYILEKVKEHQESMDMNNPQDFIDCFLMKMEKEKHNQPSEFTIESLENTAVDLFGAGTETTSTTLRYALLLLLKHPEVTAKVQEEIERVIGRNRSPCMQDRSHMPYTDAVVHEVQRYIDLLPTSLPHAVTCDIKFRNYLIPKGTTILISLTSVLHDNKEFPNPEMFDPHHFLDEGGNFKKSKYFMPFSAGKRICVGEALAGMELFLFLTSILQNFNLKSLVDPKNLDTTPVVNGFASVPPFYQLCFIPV
Chain of Cytochrome P450 2C9 (P11712 whole entry): as above
Chain of Cytochrome P450 3A4 (P08684 whole entry): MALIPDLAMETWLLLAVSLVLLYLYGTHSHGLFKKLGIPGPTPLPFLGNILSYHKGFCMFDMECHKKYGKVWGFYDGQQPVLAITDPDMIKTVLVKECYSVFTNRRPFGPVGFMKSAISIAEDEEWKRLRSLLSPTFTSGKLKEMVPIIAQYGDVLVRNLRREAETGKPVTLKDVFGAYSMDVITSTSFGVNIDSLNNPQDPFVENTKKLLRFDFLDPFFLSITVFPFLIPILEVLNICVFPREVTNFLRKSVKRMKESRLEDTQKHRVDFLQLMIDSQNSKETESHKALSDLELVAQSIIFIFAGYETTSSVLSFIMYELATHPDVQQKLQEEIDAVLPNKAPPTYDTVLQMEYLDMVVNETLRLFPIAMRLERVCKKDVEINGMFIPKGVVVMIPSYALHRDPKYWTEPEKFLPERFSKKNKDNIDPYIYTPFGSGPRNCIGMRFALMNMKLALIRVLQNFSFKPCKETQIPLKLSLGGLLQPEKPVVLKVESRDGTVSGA
Chain of CYP3A4 (P08684 whole entry): as above
Chain of CYP2C19 (P33261 whole entry): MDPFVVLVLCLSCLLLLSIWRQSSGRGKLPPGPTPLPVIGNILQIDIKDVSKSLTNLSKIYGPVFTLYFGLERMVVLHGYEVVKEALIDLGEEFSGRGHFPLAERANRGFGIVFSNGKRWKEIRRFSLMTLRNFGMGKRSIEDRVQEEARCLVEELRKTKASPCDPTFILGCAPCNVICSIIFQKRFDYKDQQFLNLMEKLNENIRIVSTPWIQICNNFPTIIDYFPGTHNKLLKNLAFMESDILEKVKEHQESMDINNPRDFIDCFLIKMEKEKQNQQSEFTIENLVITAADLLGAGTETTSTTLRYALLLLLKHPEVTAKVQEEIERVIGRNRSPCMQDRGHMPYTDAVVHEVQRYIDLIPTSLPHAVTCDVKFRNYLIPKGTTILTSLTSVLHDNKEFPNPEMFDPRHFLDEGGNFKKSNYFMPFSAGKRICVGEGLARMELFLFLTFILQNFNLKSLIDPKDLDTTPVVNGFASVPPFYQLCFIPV
Chain of Cytochrome P450 2C19 (P33261 whole entry): as above

## Cc1cccc2c1C(=O)NC1CNCCN21 (single isomer, unassigned; (+))
[1]
  EC50: > 10 µM
[2]
  AUC(0-inf): 2.34 µM·h
[3]
  Tmax: 60 min
hERG
  inhibition at 10 µM: 37%
[4]
  Tmax: 30 min
[5]
  Ki: 0.0086 µM
[6]
  EC50: > 10 µM
[7]
  Ki: 0.229 µM
Rattus norvegicus [8]
  Activity: Non-toxic
[9]
  EC50: 0.045 µM
Cytochrome P450 2C19
  IC50: > 40 µM
[10]
  half-life: 150 min
Cytochrome P450 1A2
  IC50: > 40 µM
[11]
  Cmax: 293 nM
[12]
  half-life: 54 min
Rattus norvegicus [13]
  Activity: 16%
[14]
  Vd: 1.3 L/kg
[15]
  bioavailability: 49%
CYP2C19
  inhibition at 10 µM: > 50%
Cytochrome P450 2D6
  IC50: > 40 µM
Brain [16]
  Drug uptake: 3010 nmol/kg
CYP1A2
  inhibition at 10 µM: > 50%
Brain [17]
  Drug uptake: 326 nmol/kg
[18]
  Cmax: 5380 nM
Cytochrome P450 3A4
  IC50: > 40 µM
CYP2C9
  inhibition at 10 µM: > 50%
Rattus norvegicus [19]
  Activity: 4.1%
CYP3A4
  inhibition at 10 µM: > 50%
[20]
  AUC at 4 h: 1.24 µM·h
[21]
  concentration at 4 h: 2120 nM
CYP2D6
  inhibition at 10 µM: > 50%
[22]
  AUC at 4 h: 1.04 µM·h
[23]
  Ki: 0.089 µM
[24]
  AUC(0-inf): 1.15 µM·h
[25]
  clearance: 27 mL/min/kg
[26]
  concentration at 4 h: 219 nM
Cytochrome P450 2C9
  IC50: > 40 µM
Rattus norvegicus [27]
  Activity: 22%
